Bioassay records as filed in PubChem.
An excerpt weighted towards active compounds, which were near 2.6% of everything screened.
SENP7 block: SENP7 protease inhibition; Q9BQF6; recombinant SENP7, Z-RLRGG-aminoluciferin luminescence, 40 min; inhibition, % at 5 µM; 330,000 tested, 1.5% active; AID 434973;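 active = inhibition above about 50% at the single test dose, limit read from the data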
Target sequence (Q9BQF6 706-1050 limits assumed): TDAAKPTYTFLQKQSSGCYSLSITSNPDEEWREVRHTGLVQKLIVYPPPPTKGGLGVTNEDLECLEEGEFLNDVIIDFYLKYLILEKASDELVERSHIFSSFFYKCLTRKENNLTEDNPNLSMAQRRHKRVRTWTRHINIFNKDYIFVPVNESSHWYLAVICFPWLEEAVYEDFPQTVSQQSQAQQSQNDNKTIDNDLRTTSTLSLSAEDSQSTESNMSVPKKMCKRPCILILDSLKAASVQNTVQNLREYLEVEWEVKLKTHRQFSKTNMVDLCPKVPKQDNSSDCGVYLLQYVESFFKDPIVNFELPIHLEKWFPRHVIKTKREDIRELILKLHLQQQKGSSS
SENP8 block-1: blocks the human protease SENP8. 330,000 tested, 1.2% active. AID 2540. inhibition, % at 10 µM. purified SENP8, Z-RLRGG-aminoluciferin cleavage, luminescence. Q96LD8; in the data active = inhibition above about 50%
Platelet DG rel: modulates dense granule release in human platelets | human platelet-rich plasma, SFLLRN dense granule ATP release, luminescence | 300,000 tested, 0.22% active | AID 1663 | inhibition, %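 (compounds screened at 7.5 µM in platelet-rich plasma)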;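 active = mean replicate score, as percent of positive control, at or above 50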
SENP6 inh: SENP6 protease inhibition. 330,000 tested, 1.8% active. inhibition, % at 10 µM. Q9GZR1. Recombinant SENP6 catalytic domain, aminoluciferin luminescence;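 active = inhibition above about 50% at the single tested dose, limit read from the data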
SENP1 FRET inh: blocks the human SENP1 SUMO protease catalytic domain; recombinant SENP1 catalytic domain, CyPet-SUMO1-YPet FRET cleavage; inhibition, % at 10 µM; 360,000 tested, 0.21% active; AID 624204;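 active = inhibition at least 30% at 10 µM, raw YFP signal under a set limit, fluorescence ratio 0.5 to 1.5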
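Controls: no-enzyme wells low, DMSO-plus-enzyme wells high control. Test system: human recombinant His6-tagged SENP1 catalytic domain enzyme. Reagent: SFCypet-SUMO1-SFYpet FRET protein substrate, 25 nM final. Doses: one dose per compound, 10 µM, 0.5% DMSO. Detection: FRET, CFP and YFP emission. Timing: 50 min reaction at room temperature.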
SENP8 block-2: inhibitors of human SENP8 protease; Q96LD8; recombinant SENP8, Nedd8 substrate fluorescence; inhibition, % at 20 µM; 360,000 tested, 0.64% active; in the data active = inhibition mostly above about 40%, no sharp cut-off; inactive = mostly below about 27%
SENP8 conf: confirmation of human SENP8 protease inhibitors | inhibition, % at 12.5 µM | shares compounds with SENP7 block | AID 488912 | Recombinant SENP8, Z-RLRGG-aminoluciferin luminescence, 60 min | 6,200 tested, 40% active;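 active = mean inhibition across replicates above about 50%, limit read from the data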
SENP6 confirm: confirmation of human SENP6 protease inhibitors | inhibition, % at 12.5 µM | AID 488915 | shares compounds with SENP7 block | recombinant SENP6, Z-RLRGG-aminoluciferin luminescence | 6,200 tested, 58% active
SENP7 conf: confirmation of human SENP7 protease inhibitors; recombinant SENP7, Z-RLRGG-aminoluciferin luminescence, 40 min; AID 488917; 6,200 tested, 69% active; inhibition, % at 12.5 µM; shares compounds with SENP7 block
Casp3 SENP sel: caspase-3 inhibition (SENP selectivity assay); 6,200 tested, 60% active; inhibition, % at 12.5 µM; shares compounds with SENP7 block; purified caspase-3, Z-DEVD-aminoluciferin luminescence, 60 min;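 active = mean inhibition above about 50%, limit read from the data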
SENP luc ctr: interferes with luciferase luminescence in SENP counter-screen. shares compounds with SENP7 block. Pre-incubated SENP8/Z-RLRGG-aminoluciferin, luciferase luminescence interference. inhibition, % at 12.5 µM. 6,200 tested, 39% active. AID 488919;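 active = mean inhibition above about 50% when retested at one dose, limit read from the data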
Large screens that a line does not name were inactive (follow-up assays come after a bar, where shown).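 The calls were made as follows, unless noted: active = mean inhibition above about 50% in the one-dose retest (limit read from the data); inactive = the rest.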

c1ccc(-c2noc(-c3ccc4ccccc4c3)n2)nc1	SENP7 block 100, SENP8 block-1 96, SENP6 inh 97 | SENP8 conf 94 | SENP6 confirm 99 | SENP7 conf 101 | Casp3 SENP sel 97 | SENP luc ctr 60
CC(C)(C)c1ccc(C(=O)Nc2ccc([N+](=O)[O-])cn2)cc1	none
Cc1noc(C)c1NC(=O)N(C)C[C@H]1Oc2ccc(NC(=O)NC(C)C)cc2C(=O)N([C@H](C)CO)C[C@@H]1C	none (no result: Platelet DG rel)
CCOc1cc(C)c(Cl)cc1S(=O)(=O)N(CC)CC	SENP8 block-1 62.7 | SENP8 conf inactive | SENP6 confirm inactive | SENP7 conf inactive | Casp3 SENP sel inactive | SENP luc ctr inactive
O=C(C(=O)N1CCN(CCN2CCOCC2)CC1)c1ccccc1	none (no result: SENP7 block, SENP8 block-1, Platelet DG rel, SENP6 inh)
Cc1ccc(S(=O)(=O)Nc2cc(C)c(O)c(S(=O)(=O)c3ccc(C)cc3)c2)cc1	none
CCCCSC(=O)Nc1ccccc1	SENP7 block 71.1, SENP8 block-1 51.9, SENP6 inh 79.6 | SENP8 conf inactive | SENP6 confirm 72.9 | SENP7 conf 89.9 | Casp3 SENP sel 65.3 | SENP luc ctr 54.9
COc1ccc(/C=C2\OC(=O)c3c(OC)cccc32)cc1OC	SENP6 inh 61.7 | SENP8 conf inactive | SENP6 confirm inactive | SENP7 conf 83.5 | Casp3 SENP sel 61.4 | SENP luc ctr inactive
O=C(C1CC1)N1CCC(c2nc(-c3ccc(S(=O)(=O)N4CCCC4)cc3)no2)CC1	SENP7 block 83.6 | SENP8 conf inactive | SENP6 confirm inactive | SENP7 conf inactive | Casp3 SENP sel inactive | SENP luc ctr inactive
O=C1/C(=C\c2ccncc2)CCc2ccccc21	SENP7 block 60.4, SENP6 inh 57.3 | SENP8 conf 76.0 | SENP6 confirm inactive | SENP7 conf inactive | Casp3 SENP sel inactive | SENP luc ctr 90.9
CCOc1ccc(N2C(=O)Nc3ccccc3C2(O)C(=O)NCc2ccc3c(c2)OCO3)cc1 (stereo not given)	none
CCOC(=O)Nc1ccc(NCc2ccc(F)cc2)nc1N	SENP8 block-1 58, SENP6 inh 68 (no result: Platelet DG rel) | SENP8 conf inactive | SENP6 confirm inactive | SENP7 conf inactive | Casp3 SENP sel inactive | SENP luc ctr inactive
CC(=O)c1c(C)oc2ccc(OCc3ccccc3)cc12	SENP6 inh 55 | SENP8 conf inactive | SENP6 confirm inactive | SENP7 conf 68 | Casp3 SENP sel inactive | SENP luc ctr inactive
Cc1ccc(C(=O)Nc2cccc(C(=O)O)c2)cc1S(=O)(=O)N1CCOCC1	SENP8 block-1 56.6, SENP6 inh 61.3 | SENP8 conf 72.8 | SENP6 confirm 67.9 | SENP7 conf 89.0 | Casp3 SENP sel 50.1 | SENP luc ctr inactive
CN(C)C(CNC(=O)CNC(=O)c1ccc(Br)cc1)c1ccccc1 (stereo not given)	none
COc1ccc(/C=C/c2noc(-c3ccccc3O)n2)cc1	SENP7 block 88, SENP8 block-1 88, SENP6 inh 89 | SENP8 conf 57 | SENP6 confirm inactive | SENP7 conf 62 | Casp3 SENP sel 53 | SENP luc ctr inactive
COCC(=O)N[C@H]1CC[C@@H](CC(=O)OC)O[C@@H]1CO	none (no result: SENP7 block, SENP8 block-1, Platelet DG rel, SENP6 inh)
